Laboratory results published in ChEMBL document CHEMBL1795202, “An investigation of phenylthiazole antiflaviviral agents” (Bioorg Med Chem, 2011).
Calls of active or inactive are those of the source. The rule behind the calls is not given here.

How the values were obtained:
[1] = Toxicity against uninfected BHK cells assessed as growth inhibition incubated at 37 degC for 36 hrs by XTT assay; type: cell-based, Mesocricetus auratus; conditions: hamster
Method in brief: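 Confluent BHK-15 cells were exposed to serial dilutions of compound (DMSO stocks) for ~36 h at 37 °C, 5% CO2. Medium was then replaced, and XTT substrate was added for 2 h at 37 °C before reading OD450. Values were compared with 1% DMSO-treated cells to calculate GI50.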

Yellow fever virus [2] = experiment: Antiviral activity against luciferase reporting full length Yellow fever virus infected in BHK15 cells assessed as reduction in virus infectivity ncubated at 50 uM at 37 degC for 36 hrs by luciferase reporter gene assay; type: functional; conditions: BHK15, 36 h
Yellow fever virus [3] = experiment: microbe, parasite or virus in culture; type: functional, organism-based; conditions: BHK15, 36 h
[4] = Therapeutic index, ratio of GI50 for uninfected BHK cells to EC50 for luciferase reporting full length Yellow fever virus; type: cell-based; conditions: hamster, read-out: TI
Method in brief: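 TI is GI50 in uninfected BHK cells (XTT, ~36 h) divided by EC50. EC50 was estimated by nonlinear regression against DMSO-treated infected cells.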

[5] = target: T1, Luciferin 4-monooxygenase (Luciola lateralis) (UniProt Q01158); experiment: Inhibition of firefly luciferase expressed in BHK15 cells transfected with luciferase-pcDNA3 incubated at 37 degC for 20 hrs by luciferase reporter gene assay; type: cell-based; conditions: Aquatica lateralis
T1 sequence (whole entry): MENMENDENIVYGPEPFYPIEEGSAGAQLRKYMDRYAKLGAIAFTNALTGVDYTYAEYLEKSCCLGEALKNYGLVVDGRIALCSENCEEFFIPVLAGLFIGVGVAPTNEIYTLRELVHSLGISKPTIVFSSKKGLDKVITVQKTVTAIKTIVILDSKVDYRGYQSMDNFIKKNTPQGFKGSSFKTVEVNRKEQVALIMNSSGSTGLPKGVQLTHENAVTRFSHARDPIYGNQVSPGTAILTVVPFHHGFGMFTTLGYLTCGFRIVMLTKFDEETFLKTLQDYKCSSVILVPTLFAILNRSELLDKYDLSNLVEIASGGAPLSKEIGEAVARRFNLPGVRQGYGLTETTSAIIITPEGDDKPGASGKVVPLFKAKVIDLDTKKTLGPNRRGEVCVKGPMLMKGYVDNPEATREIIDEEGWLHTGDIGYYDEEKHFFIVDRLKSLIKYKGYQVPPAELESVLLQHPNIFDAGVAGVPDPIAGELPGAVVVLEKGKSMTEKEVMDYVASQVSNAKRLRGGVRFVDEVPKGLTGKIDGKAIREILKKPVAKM
Method in brief: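 BHK-15 cells grown to confluency, transfected with firefly luciferase-pcDNA3 plasmid by Lipofectamine; complexes removed at 3 h and replaced with medium holding serial compound dilutions from DMSO stock; 37 °C, 5% CO2, 20 h. Cells lysed and luminescence read with firefly luciferase substrate; signal compared with 1% DMSO-treated cells. Controls: uninfected, infected, DMSO-treated.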

SMILES	GI50 at 36 h [1]	inhibition at 50 µM (Yellow fever virus [2])	EC50 (Yellow fever virus [3])	selectivity ratio [4]	inhibition [5]
CCCCc1ccc(-c2nc(C)c(C(C)=O)s2)cc1	59.4 µM	99.8%	10.1 µM	6	
COC(=O)c1sc(-c2ccc3ccccc3c2)nc1C(Br)Br		26%			
Nc1ccccc1SCc1csc(-c2ccc(Cl)cc2)n1	61 µM			2	
COC(=O)c1sc(-c2ccccc2F)nc1C(Br)Br		< 50%			
COC(=O)c1sc(-c2ccc(Br)cc2)nc1C(Br)Br	408 µM	81.9%	3.3 µM	121	
CCCc1ccc(-c2nc(C)c(C(=O)OC)s2)cc1	499 µM	83.2%	34.3 µM	12	
CCCCc1ccc(-c2nc(C)c(/C(C)=N/NC(=N)N)s2)cc1	353 µM	99.2%	2.4 µM	147	inactive
COC(=O)c1sc(-c2ccc(C(F)(F)F)cc2)nc1C(Br)Br	262 µM	91%	10.6 µM	26	
COC(=O)c1sc(-c2ccc(Cl)c(Cl)c2)nc1C		-8.2%			
COC(=O)c1sc(-c2ccccc2)nc1C		< 50%			
COC(=O)c1sc(-c2ccc(F)cc2)nc1C(Br)Br		< 50%			
COC(=O)c1sc(-c2ccccc2Br)nc1C(Br)Br		< 50%			
CCCCc1ccc(-c2nc(C)c(C(=O)SC)s2)cc1	46.5 µM	94.1%	45.6 µM	1	
COC(=O)c1sc(-c2cccc(Br)c2)nc1C(Br)Br	26.5 µM	93%	26 µM	1	
COC(=O)c1sc(-c2cccc(Br)c2)nc1C		< 50%			
COC(=O)c1sc(Cc2ccc(Cl)cc2)nc1C		-6.5%			

SMILES	GI50 at 36 h [1]	inhibition at 50 µM (Yellow fever virus [2])	EC50 (Yellow fever virus [3])	selectivity ratio [4]	inhibition [5]
COC(=O)c1sc(-c2ccc(F)cc2)nc1C		< 50%			
CCCCc1ccc(-c2nc(C)c(C(=O)OC)s2)cc1	63.1 µM	91.9%	2.8 µM	22	
COC(=O)c1sc(Cc2ccccc2)nc1C		-23.8%			
CCCCCc1ccc(-c2nc(C)c(C(=O)OC)s2)cc1	41.5 µM	98.6%	38.9 µM	1.1	
COC(=O)c1sc(-c2ccccc2Cl)nc1C(Br)Br		< 50%			
COC(=O)c1sc(-c2ccc(OC)cc2)nc1C		< 50%			
COC(=O)c1sc(-c2ccc(OC)cc2)nc1C(Br)Br		< 50%			
COC(=O)c1sc(-c2ccc(Cl)c(Cl)c2)nc1C(Br)Br		42.2%			
COC(=O)c1sc(-c2ccccc2Br)nc1C		< 50%			
COC(=O)c1sc(-c2ccc(C(C)(C)C)cc2)nc1C		< 50%			
COC(=O)c1sc(-c2ccccc2)nc1C(Br)Br		< 50%			
COC(=O)c1sc(-c2ccccc2F)nc1C		< 50%			
COC(=O)c1sc(-c2ccc(Br)cc2)nc1C		< 50%			
CCCCc1ccc(-c2nc(C)c(C(=O)O)s2)cc1	366 µM	83.2%	203 µM		
COC(=O)c1sc(-c2ccccc2Cl)nc1C		< 50%			
